Experiment [1] deals with T1, Lysine-specific demethylase 4C (Homo sapiens) (UniProt Q9H3R0).
T1 sequence (whole entry): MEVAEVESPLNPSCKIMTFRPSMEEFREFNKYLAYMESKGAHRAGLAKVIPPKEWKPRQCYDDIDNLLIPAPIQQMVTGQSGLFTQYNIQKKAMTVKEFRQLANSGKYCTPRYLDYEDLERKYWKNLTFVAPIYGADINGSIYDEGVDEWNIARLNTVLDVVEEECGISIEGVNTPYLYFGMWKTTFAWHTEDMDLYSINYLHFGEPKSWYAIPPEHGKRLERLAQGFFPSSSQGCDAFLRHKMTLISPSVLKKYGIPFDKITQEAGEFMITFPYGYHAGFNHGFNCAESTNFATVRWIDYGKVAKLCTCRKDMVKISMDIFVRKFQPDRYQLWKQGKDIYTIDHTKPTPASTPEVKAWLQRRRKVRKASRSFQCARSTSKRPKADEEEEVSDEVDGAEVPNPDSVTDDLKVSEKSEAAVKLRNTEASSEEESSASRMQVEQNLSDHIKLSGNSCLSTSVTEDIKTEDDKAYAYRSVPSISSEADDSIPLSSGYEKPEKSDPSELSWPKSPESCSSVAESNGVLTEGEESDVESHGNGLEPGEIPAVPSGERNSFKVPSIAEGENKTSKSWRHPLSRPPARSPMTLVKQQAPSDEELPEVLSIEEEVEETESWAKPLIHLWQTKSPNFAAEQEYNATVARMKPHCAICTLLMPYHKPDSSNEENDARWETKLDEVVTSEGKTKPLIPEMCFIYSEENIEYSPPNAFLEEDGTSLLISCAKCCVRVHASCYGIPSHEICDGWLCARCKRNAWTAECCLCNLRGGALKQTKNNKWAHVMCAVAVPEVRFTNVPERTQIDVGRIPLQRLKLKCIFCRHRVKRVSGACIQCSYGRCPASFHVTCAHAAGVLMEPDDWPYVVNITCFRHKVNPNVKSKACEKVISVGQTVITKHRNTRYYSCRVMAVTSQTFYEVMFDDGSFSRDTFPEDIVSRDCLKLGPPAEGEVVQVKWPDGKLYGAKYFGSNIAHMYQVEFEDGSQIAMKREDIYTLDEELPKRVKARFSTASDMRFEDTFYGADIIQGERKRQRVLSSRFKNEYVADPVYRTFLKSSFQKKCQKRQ
Nature of the experiment: Inhibition of KDM4C (unknown origin) at 1 uM relative to control.

Experiment [2] concerns the target T2, Lysine-specific demethylase 5A (Homo sapiens, UniProt P29375). Nature of the experiment: Inhibition of KDM5A (unknown origin).
For experiment [3], the target named is T1, Lysine-specific demethylase 4C (Homo sapiens). Nature of the experiment: Inhibition of KDM4C (unknown origin) at 0.01 uM relative to control.
Experiment [4] shares this target. Briefly: Inhibition of KDM4C (unknown origin) at 0.25 uM relative to control.
Experiment [5] deals with T3, Lysine-specific demethylase 4A (Homo sapiens) (UniProt O75164).
T3 sequence (whole entry): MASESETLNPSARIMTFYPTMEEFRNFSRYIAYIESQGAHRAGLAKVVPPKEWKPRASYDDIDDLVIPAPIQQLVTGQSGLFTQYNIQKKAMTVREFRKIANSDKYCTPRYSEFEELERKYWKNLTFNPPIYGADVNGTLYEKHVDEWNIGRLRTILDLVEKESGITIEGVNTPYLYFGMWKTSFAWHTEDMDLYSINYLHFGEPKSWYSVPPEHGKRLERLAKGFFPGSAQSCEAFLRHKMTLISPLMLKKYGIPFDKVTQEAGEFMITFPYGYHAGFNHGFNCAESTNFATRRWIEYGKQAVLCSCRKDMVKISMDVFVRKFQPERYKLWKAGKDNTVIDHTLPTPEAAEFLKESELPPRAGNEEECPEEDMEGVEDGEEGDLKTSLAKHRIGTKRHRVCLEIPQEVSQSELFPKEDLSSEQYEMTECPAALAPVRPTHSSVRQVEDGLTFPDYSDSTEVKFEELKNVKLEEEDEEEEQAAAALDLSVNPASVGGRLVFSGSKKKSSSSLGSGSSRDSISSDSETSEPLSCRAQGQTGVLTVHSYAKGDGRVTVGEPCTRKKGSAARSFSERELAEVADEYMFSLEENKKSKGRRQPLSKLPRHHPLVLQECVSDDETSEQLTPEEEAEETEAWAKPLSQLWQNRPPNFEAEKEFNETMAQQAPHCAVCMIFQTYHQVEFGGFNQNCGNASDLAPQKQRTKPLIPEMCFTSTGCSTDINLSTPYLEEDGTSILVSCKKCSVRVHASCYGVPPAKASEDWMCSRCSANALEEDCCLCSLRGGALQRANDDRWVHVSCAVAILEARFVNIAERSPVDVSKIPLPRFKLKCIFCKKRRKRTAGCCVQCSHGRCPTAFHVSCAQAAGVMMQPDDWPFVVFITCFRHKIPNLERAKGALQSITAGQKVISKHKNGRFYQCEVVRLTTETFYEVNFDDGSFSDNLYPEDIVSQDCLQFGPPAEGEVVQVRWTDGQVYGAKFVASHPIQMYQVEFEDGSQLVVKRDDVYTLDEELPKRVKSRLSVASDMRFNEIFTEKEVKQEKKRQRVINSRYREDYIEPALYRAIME
Briefly: Inhibition of KDM4A (unknown origin) at 0.25 uM relative to control.

The subject of experiment [6] is MKN-45. Briefly: Antiproliferative activity against human MKN-45 cells assessed as reduction in cell proliferation measured after 6 days by MTS assay. The format is functional, cell-based. The conditions noted are these: MKN-45, 144 h. The essentials: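 MKN45 cells were seeded at 3×10^3 cells per well and treated for 4 or 6 days, as indicated. Proliferation was read by MTS assay and IC50 derived. Three independent experiments, mean ± SD.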

The target of experiment [7] is T4, Lysine-specific demethylase 4A (Homo sapiens, UniProt O75164).
T4 sequence (O75164 whole entry): T3 sequence (whole entry)
Briefly: Inhibition of KDM4A (unknown origin).

For experiment [8], the target named is T5, Lysine-specific demethylase 6B (Homo sapiens, UniProt O15054). Nature of the experiment: Inhibition of KDM6B (unknown origin) at 0.01 uM relative to control.
T5 sequence (O15054 whole entry): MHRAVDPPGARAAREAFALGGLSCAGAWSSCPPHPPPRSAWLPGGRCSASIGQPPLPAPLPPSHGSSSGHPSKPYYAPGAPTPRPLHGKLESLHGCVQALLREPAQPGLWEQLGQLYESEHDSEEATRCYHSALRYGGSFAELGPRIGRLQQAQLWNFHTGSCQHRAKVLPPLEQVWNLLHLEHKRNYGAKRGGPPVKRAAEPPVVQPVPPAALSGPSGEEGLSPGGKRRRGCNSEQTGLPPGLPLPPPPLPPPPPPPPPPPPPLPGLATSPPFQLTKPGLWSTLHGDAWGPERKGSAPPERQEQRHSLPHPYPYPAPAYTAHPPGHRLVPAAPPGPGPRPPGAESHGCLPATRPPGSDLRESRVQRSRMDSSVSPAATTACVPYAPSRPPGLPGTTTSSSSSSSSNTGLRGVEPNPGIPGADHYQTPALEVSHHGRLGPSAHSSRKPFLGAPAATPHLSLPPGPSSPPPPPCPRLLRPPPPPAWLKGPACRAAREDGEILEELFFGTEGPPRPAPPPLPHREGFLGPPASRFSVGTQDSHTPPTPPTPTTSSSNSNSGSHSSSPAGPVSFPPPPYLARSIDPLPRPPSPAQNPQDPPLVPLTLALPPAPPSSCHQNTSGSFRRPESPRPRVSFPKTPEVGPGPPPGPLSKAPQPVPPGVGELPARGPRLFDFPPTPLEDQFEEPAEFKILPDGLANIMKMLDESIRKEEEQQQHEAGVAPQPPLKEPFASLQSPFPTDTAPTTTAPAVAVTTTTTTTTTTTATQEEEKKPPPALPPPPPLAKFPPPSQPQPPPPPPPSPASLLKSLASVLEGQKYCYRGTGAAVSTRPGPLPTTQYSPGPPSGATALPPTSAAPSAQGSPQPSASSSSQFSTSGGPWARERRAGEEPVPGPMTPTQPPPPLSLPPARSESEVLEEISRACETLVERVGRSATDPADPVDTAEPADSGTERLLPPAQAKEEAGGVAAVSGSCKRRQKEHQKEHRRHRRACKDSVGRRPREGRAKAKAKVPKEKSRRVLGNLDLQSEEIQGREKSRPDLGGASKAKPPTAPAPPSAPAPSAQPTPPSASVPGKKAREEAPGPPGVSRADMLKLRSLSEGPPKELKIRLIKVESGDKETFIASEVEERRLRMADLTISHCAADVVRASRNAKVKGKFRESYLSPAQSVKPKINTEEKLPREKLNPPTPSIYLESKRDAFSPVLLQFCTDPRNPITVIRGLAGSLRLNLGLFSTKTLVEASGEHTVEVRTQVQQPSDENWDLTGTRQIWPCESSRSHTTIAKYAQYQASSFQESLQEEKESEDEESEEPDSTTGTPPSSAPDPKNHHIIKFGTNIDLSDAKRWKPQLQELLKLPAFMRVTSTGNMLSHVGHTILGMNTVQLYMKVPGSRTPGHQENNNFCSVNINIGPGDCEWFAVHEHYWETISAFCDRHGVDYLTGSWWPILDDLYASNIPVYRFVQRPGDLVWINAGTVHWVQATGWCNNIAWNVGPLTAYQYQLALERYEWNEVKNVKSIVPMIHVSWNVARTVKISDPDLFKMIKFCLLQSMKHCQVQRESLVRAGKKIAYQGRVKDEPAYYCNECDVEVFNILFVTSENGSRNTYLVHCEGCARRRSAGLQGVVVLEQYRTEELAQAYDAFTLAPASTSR
The target in experiment [9] is T6, Lysine-specific demethylase 5B (Homo sapiens, UniProt Q9UGL1). Nature of the experiment: Inhibition of KDM5B in human MKN-45 cells assessed as increase in H3K4me2 accumulation measured after 5 days by Hoechst 33342 staining based immunofluorescence assay. The format is cell-based. The conditions noted are these: time 5.0 day. The gist of the method: (§1)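 MKN45 cells were seeded and left 24 h, then treated for 5 days. Cells were fixed in 4% paraformaldehyde, permeabilised with 0.1% Triton X-100 for 20 min and blocked with 5% BSA for 1 h. H3K4me2 or H3K4me3 primary antibody was applied at 4°C overnight, followed by Alexa Fluor 488 secondary and Hoechst 33342 (5 µg/mL) nuclear stain. Signal was quantified by high content imaging; three independent experiments.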
T6 sequence (Q9UGL1 whole entry): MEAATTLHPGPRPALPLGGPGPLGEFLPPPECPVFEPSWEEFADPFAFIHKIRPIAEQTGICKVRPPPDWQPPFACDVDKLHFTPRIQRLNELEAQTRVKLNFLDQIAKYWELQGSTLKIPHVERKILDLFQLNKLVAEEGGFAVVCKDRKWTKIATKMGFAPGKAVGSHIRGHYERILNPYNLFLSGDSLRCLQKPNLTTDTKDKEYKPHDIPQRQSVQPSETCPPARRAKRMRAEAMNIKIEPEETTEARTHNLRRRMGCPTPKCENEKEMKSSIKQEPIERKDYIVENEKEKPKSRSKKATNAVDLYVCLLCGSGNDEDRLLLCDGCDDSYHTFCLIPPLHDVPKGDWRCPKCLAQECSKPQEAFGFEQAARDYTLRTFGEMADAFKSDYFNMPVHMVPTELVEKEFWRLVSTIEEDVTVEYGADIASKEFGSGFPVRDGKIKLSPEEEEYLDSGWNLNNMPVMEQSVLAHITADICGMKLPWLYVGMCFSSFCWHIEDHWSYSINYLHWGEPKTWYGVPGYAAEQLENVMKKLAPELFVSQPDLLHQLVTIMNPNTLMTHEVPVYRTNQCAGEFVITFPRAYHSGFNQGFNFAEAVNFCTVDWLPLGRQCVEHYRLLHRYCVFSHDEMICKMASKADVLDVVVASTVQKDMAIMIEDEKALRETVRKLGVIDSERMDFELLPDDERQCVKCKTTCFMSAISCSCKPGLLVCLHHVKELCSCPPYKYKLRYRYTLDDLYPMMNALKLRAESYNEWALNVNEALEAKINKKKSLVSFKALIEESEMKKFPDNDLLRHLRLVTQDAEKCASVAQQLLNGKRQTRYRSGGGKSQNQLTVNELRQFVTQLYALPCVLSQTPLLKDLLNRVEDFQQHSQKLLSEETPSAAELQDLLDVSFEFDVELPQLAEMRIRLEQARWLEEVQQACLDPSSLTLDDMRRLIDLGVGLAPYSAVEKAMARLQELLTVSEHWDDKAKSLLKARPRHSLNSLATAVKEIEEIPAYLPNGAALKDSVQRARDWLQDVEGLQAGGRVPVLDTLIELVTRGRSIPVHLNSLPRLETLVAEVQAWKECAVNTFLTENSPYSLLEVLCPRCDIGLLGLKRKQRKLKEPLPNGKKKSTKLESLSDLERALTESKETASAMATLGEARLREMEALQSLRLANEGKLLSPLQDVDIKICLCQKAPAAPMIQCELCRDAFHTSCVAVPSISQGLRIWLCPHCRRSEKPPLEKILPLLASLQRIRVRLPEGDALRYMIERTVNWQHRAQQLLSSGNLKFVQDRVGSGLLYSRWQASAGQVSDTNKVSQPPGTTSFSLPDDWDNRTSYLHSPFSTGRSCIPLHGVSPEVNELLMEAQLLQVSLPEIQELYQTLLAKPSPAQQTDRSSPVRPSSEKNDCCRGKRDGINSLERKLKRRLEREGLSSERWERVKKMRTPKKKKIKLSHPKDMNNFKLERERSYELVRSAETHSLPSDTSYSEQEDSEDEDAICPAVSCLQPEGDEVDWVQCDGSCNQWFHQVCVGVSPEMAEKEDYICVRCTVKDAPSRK

Experiment [10] deals with T2, Lysine-specific demethylase 5A. Briefly: Inhibition of KDM5A (unknown origin) at 1 uM relative to control.
The target in experiment [11] is T5, Lysine-specific demethylase 6B. Briefly: Inhibition of KDM6B (unknown origin).
Experiment [12] concerns the target T6, Lysine-specific demethylase 5B. Nature of the experiment: Inhibition of KDM5B in human MKN-45 cells assessed as increase in H3K4me3 accumulation measured after 5 days by Hoechst 33342 staining based immunofluorescence assay. It counts as cell-based. The conditions noted are these: time 5.0 day. The gist of the method:
as §1

Experiment [13] addresses T2, Lysine-specific demethylase 5A. Nature of the experiment: Inhibition of KDM5A (unknown origin) at 0.25 uM relative to control.

The results in this text go back to ChEMBL document CHEMBL4680221, “Discovery of pyrazole derivatives as cellular active inhibitors of histone lysine specific demethylase 5B (KDM5B/JARID1B)” (Eur J Med Chem, 2020).

T2 sequence (P29375 whole entry): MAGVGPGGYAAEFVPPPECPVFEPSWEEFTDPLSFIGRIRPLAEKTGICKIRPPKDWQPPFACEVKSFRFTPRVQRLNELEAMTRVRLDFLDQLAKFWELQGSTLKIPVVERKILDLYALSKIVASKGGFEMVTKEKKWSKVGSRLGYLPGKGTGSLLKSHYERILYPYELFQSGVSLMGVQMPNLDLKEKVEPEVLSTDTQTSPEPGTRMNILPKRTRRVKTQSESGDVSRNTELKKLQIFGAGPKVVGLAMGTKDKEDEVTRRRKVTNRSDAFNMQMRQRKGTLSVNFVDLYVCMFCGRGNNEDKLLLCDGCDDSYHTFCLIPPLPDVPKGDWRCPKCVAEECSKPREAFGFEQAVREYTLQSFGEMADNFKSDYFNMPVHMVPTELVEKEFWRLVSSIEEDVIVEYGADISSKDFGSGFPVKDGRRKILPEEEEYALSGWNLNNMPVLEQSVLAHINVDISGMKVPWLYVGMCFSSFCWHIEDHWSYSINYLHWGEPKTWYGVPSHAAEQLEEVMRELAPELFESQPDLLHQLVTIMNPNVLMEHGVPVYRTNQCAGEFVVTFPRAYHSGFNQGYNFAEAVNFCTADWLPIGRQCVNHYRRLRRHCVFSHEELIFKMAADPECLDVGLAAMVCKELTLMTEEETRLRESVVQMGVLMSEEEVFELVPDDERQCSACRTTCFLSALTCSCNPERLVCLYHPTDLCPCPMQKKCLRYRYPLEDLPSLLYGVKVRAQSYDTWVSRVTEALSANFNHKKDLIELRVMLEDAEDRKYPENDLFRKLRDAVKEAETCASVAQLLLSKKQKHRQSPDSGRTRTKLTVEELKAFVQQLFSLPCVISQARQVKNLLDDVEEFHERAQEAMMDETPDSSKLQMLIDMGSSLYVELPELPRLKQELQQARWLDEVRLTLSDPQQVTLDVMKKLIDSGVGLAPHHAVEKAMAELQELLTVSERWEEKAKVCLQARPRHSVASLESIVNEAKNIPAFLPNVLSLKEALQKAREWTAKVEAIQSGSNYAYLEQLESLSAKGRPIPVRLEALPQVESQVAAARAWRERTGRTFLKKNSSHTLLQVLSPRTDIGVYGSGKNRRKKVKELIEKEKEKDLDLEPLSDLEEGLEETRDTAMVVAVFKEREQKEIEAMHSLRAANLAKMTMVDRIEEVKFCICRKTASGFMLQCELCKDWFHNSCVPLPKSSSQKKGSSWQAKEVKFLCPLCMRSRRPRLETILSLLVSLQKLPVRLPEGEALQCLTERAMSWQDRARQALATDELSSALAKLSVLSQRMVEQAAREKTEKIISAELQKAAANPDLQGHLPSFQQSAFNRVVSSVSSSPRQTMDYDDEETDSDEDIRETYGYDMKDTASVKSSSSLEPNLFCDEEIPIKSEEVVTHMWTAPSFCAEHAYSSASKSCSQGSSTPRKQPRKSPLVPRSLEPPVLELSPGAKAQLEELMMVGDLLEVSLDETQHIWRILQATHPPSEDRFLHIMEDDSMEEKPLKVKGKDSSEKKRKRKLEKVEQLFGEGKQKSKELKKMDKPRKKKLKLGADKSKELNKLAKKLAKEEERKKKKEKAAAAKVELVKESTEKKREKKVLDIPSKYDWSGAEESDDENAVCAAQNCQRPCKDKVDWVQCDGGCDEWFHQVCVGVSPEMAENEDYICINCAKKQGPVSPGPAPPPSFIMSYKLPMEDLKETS

On to `COc1ccc(-n2cc(C(=O)NCC(C)(C)N3CCOCC3)c(-c3ccccc3)n2)cc1`, for which the inhibition (usually the percentage by which the read-out fell short of the control) in experiment [1] was 50.1%; in experiment [3], 3.52%; in experiment [4], 39.4%; in experiment [5], 29.4%; in experiment [8] it was 3.57%; in experiment [9] it was “Dose-dependent effect”. Besides, the inhibition in [10] is 79.3%; in experiment [12], “Dose-dependent effect”; in experiment [13] it was 62.4%. The IC50 (usually the concentration that inhibits the measured activity by half) in [2] was 24.9 nM; in experiment [6], 20600 nM; in experiment [7], 954 nM; in experiment [11] it was over 1000 nM.
